Measurements reported in the M2OR odorant receptor database.

biological target: T1, OR2A7 (Homo sapiens) (UniProt Q96R45); settings: stereoisomer not certain
T1 sequence (whole entry): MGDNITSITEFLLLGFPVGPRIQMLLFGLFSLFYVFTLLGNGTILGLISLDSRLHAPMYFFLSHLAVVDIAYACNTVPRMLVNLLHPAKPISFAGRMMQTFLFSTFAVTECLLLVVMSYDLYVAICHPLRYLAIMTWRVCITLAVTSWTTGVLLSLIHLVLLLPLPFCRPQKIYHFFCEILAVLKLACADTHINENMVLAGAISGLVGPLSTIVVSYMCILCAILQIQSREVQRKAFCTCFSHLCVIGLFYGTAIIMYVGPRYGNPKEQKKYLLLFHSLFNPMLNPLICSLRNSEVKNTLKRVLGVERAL
Procedure, shortened: (§1)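 Transient luciferase assays in mammalian cell lines were common, though methods varied by source. The values come from published papers and their supplementary material, with extra details from the original authors when needed. Responsive refers to a measured signal the original authors judged statistically different from baseline, and non-responsive (inactive) to the remainder.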
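Note: active if original authors judged signal statistically different from baseline.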

Row | Compound | odorant receptor agonist call
1 | CCCCOCC(C)O (stereo not drawn) | inactive
2 | CCCCCCCCCCCCCCC(=O)O | inactive
3 | CCCCCCCC(=O)[O-].[H+] | active
4 | CCCO | inactive
5 | CCCCCCCC(=O)OCC | inactive
6 | CCCCCCCCCCCCCCCCCC(=O)OC | inactive
7 | CC(C)(C)c1ccccc1 | active
8 | CCCCCCCCCCCCCCCCCC(=O)[O-].[H+] | active
9 | CCCCCCCCCCCC(=O)O | active
10 | Cc1cccc(C)c1C | inactive
11 | CCCCCCCCCC(=O)OC | inactive
12 | CCCCCCC(=O)[O-].[H+] | inactive
13 | Cc1ccc(C(C)C)cc1 | inactive
14 | Cc1cnc(C)cn1 | inactive
15 | CCCCCCCCCCCCCCCC(=O)[O-].[H+] | inactive
16 | CC(C)=CCCC(C)=CCCC(C)=CCO | inactive
17 | CCCCCCCCCCCC(=O)OCC | inactive
18 | CC1=CCC2CC1C2(C)C (stereo not drawn) | active
19 | CCCCCCCCCCCCCC(=O)O | inactive
20 | CCCCCCCCO | inactive
21 | CCCCCCCCCCCCO | inactive
22 | O=c1ccc2ccccc2o1 | inactive
23 | COc1ccc2[nH]cc(CCNC(C)=O)c2c1 | inactive
24 | CCCCCCCCCCCC(=O)OC | inactive
25 | C=C1CCC2CC1C2(C)C (stereo not drawn) | active
26 | C=C(C)C1CC=C(C)CC1 (stereo not drawn) | inactive
27 | CCCCCCCCCCCCCCCCCC(=O)OCC | inactive

biological target: T2, OR2AG1 (Homo sapiens) (UniProt Q9H205); settings: stereoisomer not certain
T2 sequence (whole entry): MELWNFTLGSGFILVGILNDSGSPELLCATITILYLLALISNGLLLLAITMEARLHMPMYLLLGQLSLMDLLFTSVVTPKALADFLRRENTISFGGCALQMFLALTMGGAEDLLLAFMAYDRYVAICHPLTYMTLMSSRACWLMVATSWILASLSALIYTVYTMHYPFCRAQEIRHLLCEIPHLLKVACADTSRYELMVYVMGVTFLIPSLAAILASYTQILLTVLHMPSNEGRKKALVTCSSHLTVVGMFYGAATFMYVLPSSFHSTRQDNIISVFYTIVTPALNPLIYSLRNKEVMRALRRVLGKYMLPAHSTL
Procedure, shortened: as §1

Row | Compound | odorant receptor agonist call
28 | CCCC(C)C1OCC(C)(CCC)CO1 (stereo not drawn) | inactive
29 | CCCCCOC(=O)CCC | inactive
30 | CC(C)C1OC(C)(C)OCC1(C)C (stereo not drawn) | inactive

biological target: T3, OR2B11 (Homo sapiens) (UniProt Q5JQS5); settings: stereoisomer not certain
T3 sequence (whole entry): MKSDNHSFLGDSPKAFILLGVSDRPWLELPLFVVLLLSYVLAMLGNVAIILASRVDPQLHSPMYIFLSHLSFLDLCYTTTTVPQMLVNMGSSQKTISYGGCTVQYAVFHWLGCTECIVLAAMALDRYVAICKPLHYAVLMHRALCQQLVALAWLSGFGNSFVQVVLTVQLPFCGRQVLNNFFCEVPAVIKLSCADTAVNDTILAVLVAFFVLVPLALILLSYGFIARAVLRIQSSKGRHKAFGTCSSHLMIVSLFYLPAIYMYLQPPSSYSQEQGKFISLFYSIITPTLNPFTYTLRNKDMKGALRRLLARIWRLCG
Procedure, shortened: as §1

Row | Compound | odorant receptor agonist call
31 | C1CCC(SSC2CCCCC2)CC1 | active
32 | c1coc(CSSCc2ccco2)c1 | active
33 | O=c1ccc2ccccc2o1 | active
